Compound activity (PubChem BioAssay)
MT1-MMP txn act: MT1-MMP promoter reporter activation – cell-based, luciferase luminescence, primary screen | activation factor at 10 µM | HT1080 MT1-MMP promoter luciferase reporter, overnight; stronger effect = higher value | AID 750, 2007 | hit rate 0.16% among 86,000;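 active = activation factor of at least 2 for MT1-MMP transcription at 10 µM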
MMP-13 inhibitor: human MMP13 inhibitors, primary screen, biochemical, FRET peptide cleavage. Collagenase 3 (Homo sapiens), P45452. hit rate 0.07% among 65,000. MMP-13 fTHP FRET cleavage, Mca fluorescence. inhibition, % at 4 µM;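 active = inhibition above the mean of compound-free control plate wells plus 3 SD, cut at about 14% in these data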;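 also: 0% = DMSO wells and 100% = wells with reference MMP-13 inhibitor after basal subtraction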
SF1 activator: activators of human SF-1, primary screen, cell-based, CHO-K1, Gal4-SF-1 LBD, luciferase luminescence. Steroidogenic factor 1 (Homo sapiens), Q13285. CHO-K1 Gal4-SF-1 LBD luciferase reporter; % increase over DMSO SF-1-specific signal. activation, % at 10 µM. hit rate 1.9% among 65,000. AID 522, 2006;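 active = activation above the mean activation of all tested compounds plus 3 SD, cut at about 50% in these data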
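Assay system: CHO-K1 cells co-transfected with Gal4 DBD–human SF-1 LBD, 5xGal4 luciferase reporter; doses: 10 µM only; incubation: 20 h compound exposure at 37 °C after 1 h cell settling; signal: luciferase light emission; evaluation: percent activation versus DMSO; repeats: one test per compound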
RORA act: activators of orphan receptor RORA, primary screen, cell-based, luminescence; Nuclear receptor ROR-alpha (Homo sapiens), P35398; CHO-K1 Gal4-RORA LBD luciferase reporter; percent increase over mock-subtracted basal signal; activation, % at 10 µM; hit rate 1.5% among 65,000; AID 560, 2006;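 active = activation above the mean of all tested compounds plus 3 SD, cut at about 49% in these data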;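 also: 0% = DMSO-treated RORA cells and 100% = added signal equal to DMSO minus mock-transfected cells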
Target sequence (P35398 whole entry, looked up, the tested form may be a part): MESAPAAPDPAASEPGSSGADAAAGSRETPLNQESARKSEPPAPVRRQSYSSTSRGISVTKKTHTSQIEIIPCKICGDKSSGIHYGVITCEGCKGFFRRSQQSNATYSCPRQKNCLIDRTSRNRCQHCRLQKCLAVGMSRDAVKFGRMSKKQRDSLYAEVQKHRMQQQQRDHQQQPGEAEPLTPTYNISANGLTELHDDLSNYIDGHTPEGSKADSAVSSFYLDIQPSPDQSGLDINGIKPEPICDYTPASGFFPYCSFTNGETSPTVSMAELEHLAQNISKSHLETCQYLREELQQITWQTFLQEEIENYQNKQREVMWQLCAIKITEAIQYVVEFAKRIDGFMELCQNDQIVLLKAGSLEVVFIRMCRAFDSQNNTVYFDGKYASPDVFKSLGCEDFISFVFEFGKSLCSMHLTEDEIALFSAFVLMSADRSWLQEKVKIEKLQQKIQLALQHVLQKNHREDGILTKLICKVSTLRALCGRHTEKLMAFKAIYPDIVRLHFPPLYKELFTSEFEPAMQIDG
WNV protease inh: inhibitors of WNV NS2B-NS3 protease, primary screen, biochemical, fluorogenic substrate; Genome polyprotein (West Nile virus), P06935; fluorogenic substrate Ex360/Em465; stronger effect = lower value; z-score (concentration not given with the values); hit rate 0.18% among 65,000; AID 577, 2007; in the data active = z-score below about -3
Active calls of the source: *; · = not tested or not shown. This is a sample that favours compounds with a hit; in the whole collection about 2.3% have one here.

SMILES | MT1-MMP txn act | MMP-13 inhibitor | SF1 activator | RORA act | WNV protease inh
CCOC(=O)c1c(NC(=O)CSc2nc3c(c(=O)n(C)c(=O)n3C)n2CC)sc(C)c1C | 1.1 | -8 | -11 | -2 | -1.1
Cc1cc(=O)oc(C)c1C(=O)OCC(=O)c1ccc(Cl)cc1 | 1.3 | · | · | · | ·
O=C(Nc1ccc(N2CCN(C(=O)c3ccc(Cl)cc3)CC2)cc1)c1cccnc1 | 0.9 | -1 | 8 | -4 | -0.69
CCOc1ccc(NC(=O)CSc2nnc(CCNC(=O)c3ccc(OC)cc3)n2C)cc1 | 1.2 | · | · | · | ·
Cc1nnc(SCc2nc3ccccc3s2)n1-c1ccccc1 | 1.5 | -6 | 26 | 76* | -0.64
Cn1c(-n2c(CCN3C(=O)c4ccccc4C3=O)nc3ccccc3c2=O)nc2ccccc21 | 1.4 | -3 | 16 | 57* | -0.13
Cc1ccc(-n2ncc3c(=O)n(CC#N)cnc32)cc1C | 1.4 | 0 | 13 | 26 | 1.6
COc1ccc2nc(NC(=O)c3cc(C)oc3C)sc2c1 | 1.4 | · | · | · | ·
COc1ccc2nc(NCc3ccccc3)[nH]c2c1 | 1.5 | -2 | 36 | 52* | -0.33
Fc1ccccc1CSc1nc2ncccc2[nH]1 | 1.3 | -2 | 51* | 34 | -0.92
CCOc1ccc(OCC)c(NC(=O)CSc2nc3c(c(=O)n(C)c(=O)n3C)n2C(C)C)c1 | 1.1 | -9 | 101* | 17 | -0.97
CC(=O)Nc1ccc2c(c1)nc(CN1CCCC1)n2C | 1 | · | · | · | ·
Cc1ccnc(NC(=O)Nc2ccc(F)cc2)c1 | · | 5 | 36 | 21 | -0.02
Cc1ccc(-c2noc(CSc3nc(N)cc(N)n3)n2)cc1 | 1.5 | 6 | 61* | 58* | -0.41
C=CCn1c(C)cc(C(=O)COc2nncc3ccccc23)c1C | 1.2 | -1 | 39 | 80* | 0.37
Cc1cccc(-n2ncc3c(N(C)Cc4ccccc4)ncnc32)c1 | 1.3 | -7 | 64* | 56* | -0.63
Cc1cc(=O)oc(C)c1C(=O)n1nc(C)c2c1C[C@@H]1[C@H]2C1(C)C | 1 | -2 | 19 | 6 | 0.37
Cc1cc(C)n2nc(C(=O)NCc3ccccc3)cc2n1 | 1 | -20 | 7 | 23 | 2.2
COc1ccc2oc(C)c(C(N)=O)c2c1 | 1.2 | 8 | 22 | 5 | 0.2
Cc1cc(C)n(-c2ccc(C(=O)Nc3nnc(C)s3)cc2)n1 | 1 | · | · | · | ·
C[C@@H]1C=C[C@](Cc2ccccc2)(C(=O)NCCN2CCOCC2)N1C(=O)c1ccccc1 | 1 | · | · | · | ·
CCC(C)C(NS(=O)(=O)c1ccc(C)cc1)C(=O)NCCN1CCOCC1 (stereo unspecified) | · | 4 | 12 | -11 | -1.9
COc1ccc2c(c1)Cc1sc(NC(C)=O)nc1-2 | 1.4 | 3 | 77* | 42 | 0.47
COc1ccccc1-c1ccc(NC2CCCCC2)nn1 | 1.7 | -4 | 80* | 27 | -0.12
N=c1c(C(=O)NC2CCCCC2)cc2c(=O)n3ccccc3nc2n1CCN1CCOCC1 | 1.1 | -156 | -9 | 20 | -0.48
SMILES | MT1-MMP txn act | MMP-13 inhibitor | SF1 activator | RORA act | WNV protease inh
CC(=O)Nc1cnc(NC(=O)c2cccc(F)c2)cc1C | 1.6 | 6 | 76* | 22 | 1.5
COc1ccc(NC2=Nc3ccccc3CC2)cc1 | 1.2 | 0 | 58* | 63* | 0.0096
CC(C)CNc1c(N)c(=O)oc2ccccc12 | 1.1 | · | · | · | ·
COc1ccc(-c2cc(-c3ccccc3O)[nH]n2)cc1 | 2.5* | · | · | · | ·
COc1ccc(C2CC(c3cccc(C)c3)n3ncnc3N2)cc1 (stereo unspecified) | 1.1 | 2 | -9 | 1 | -4.1*
c1ccc(CCn2nnnc2CN2CCCc3ccccc32)cc1 | 1.2 | -2 | 21 | 51* | -0.36
COC(=O)c1ccc(-c2nc3ccc(C)cc3o2)cc1 | 0.6 | -108 | 46 | 68* | 1.4
CCN(CC)c1ccc2cc(C(=O)Nc3ccc(-n4cnnn4)c(OC)c3)c(=O)oc2c1 | 1.1 | -5 | 2 | 2 | 0.93
